≈ marks a conversion by molar mass, not a printed value.
Experiments:
Assay type in all cases: functional
[1] = test system: Streptococcus pneumoniae; assay: Antimicrobial activity against penicillin-susceptible Streptococcus pneumoniae by agar dilution method
[2] = test system: Streptococcus pneumoniae; assay: Antimicrobial activity against penicillin-intermediate Streptococcus pneumoniae by agar dilution method
[3] = test system: Streptococcus pneumoniae; assay: Antimicrobial activity against penicillin-resistant Streptococcus pneumoniae by agar dilution method
Outline: (§1)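 Agar dilution MIC on Mueller-Hinton agar with 5% sheep blood, inocula 10^4 CFU/spot; amoxicillin-clavulanate combined 1:2; S. pneumoniae ATCC 49619 quality control each run.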

[4] = test system: Streptococcus pneumoniae; assay: Antimicrobial activity against Streptococcus pneumoniae 19A by agar dilution method; outline: as §1
[5] = test system: Streptococcus pneumoniae; assay: Antimicrobial activity against Streptococcus pneumoniae 1 by time-kill analysis
Outline: (§2)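 Time-kill in cation-adjusted Mueller-Hinton broth with 5% lysed horse blood; inocula 5 × 105 to 5 × 10^6 CFU/ml; drugs at MIC, 2× and 4× MIC; 35°C shaking water bath; viable counts at 0, 3, 6, 12 and 24 h. Bactericidal if ≥3 log10 CFU/ml (99.9%) reduction from original inoculum; 90% and 99% killing also scored.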

[6] = test system: Streptococcus pneumoniae; assay: Antimicrobial activity against Streptococcus pneumoniae 2 by time-kill analysis
Outline: as §2, with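 “12,” for “12 and”, “=” for “if”, “drop” for “reduction”, “90%/99%/99.9%” for “90% and 99%”, “scored per strain.” for “also scored.”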

[7] = test system: Streptococcus pneumoniae; assay: Antimicrobial activity against Streptococcus pneumoniae 3 by time-kill analysis
Outline: as §2, with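 “12,” for “12 and”, “=” for “if”, “drop” for “reduction”, “90%/99%/99.9%” for “90% and 99%”, “scored per strain.” for “also scored.”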

[8] = test system: Streptococcus pneumoniae; assay: Antimicrobial activity against Streptococcus pneumoniae 4 by time-kill analysis
Outline: as §2, with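 “12,” for “12 and”, “=” for “if”, “drop” for “reduction”, “90%/99%/99.9%” for “90% and 99%”, “scored per strain.” for “also scored.”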

[9] = test system: Streptococcus pneumoniae; assay: Antimicrobial activity against Streptococcus pneumoniae 5 by time-kill analysis; outline: as §2
[10] = test system: Streptococcus pneumoniae; assay: Antimicrobial activity against Streptococcus pneumoniae 6 by time-kill analysis
Outline: as §2, with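 “12,” for “12 and”, “=” for “if”, “drop” for “reduction”, “90%/99%/99.9%” for “90% and 99%”, “scored per strain.” for “also scored.”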

[11] = test system: Streptococcus pneumoniae; assay: Antimicrobial activity against Streptococcus pneumoniae 7 by time-kill analysis
Outline: as §2, with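 “12,” for “12 and”, “=” for “if”, “drop” for “reduction”, “90%/99%/99.9%” for “90% and 99%”, “scored per strain.” for “also scored.”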

[12] = test system: Streptococcus pneumoniae; assay: Antimicrobial activity against Streptococcus pneumoniae 8 by time-kill analysis
Outline: as §2, with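 “12,” for “12 and”, “=” for “if”, “drop” for “reduction”, “90%/99%/99.9%” for “90% and 99%”, “scored per strain.” for “also scored.”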

[13] = test system: Streptococcus pneumoniae; assay: Antimicrobial activity against Streptococcus pneumoniae 9 by time-kill analysis; outline: as §2
[14] = test system: Streptococcus pneumoniae; assay: Antimicrobial activity against Streptococcus pneumoniae 10 by time-kill analysis
Outline: as §2, with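 “12,” for “12 and”, “=” for “if”, “drop” for “reduction”, “90%/99%/99.9%” for “90% and 99%”, “scored per strain.” for “also scored.”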

[15] = test system: Streptococcus pneumoniae; assay: Antimicrobial activity against Streptococcus pneumoniae 11 by time-kill analysis
Outline: as §2, with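 “12,” for “12 and”, “=” for “if”, “drop” for “reduction”, “90%/99%/99.9%” for “90% and 99%”, “scored per strain.” for “also scored.”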

[16] = test system: Streptococcus pneumoniae; assay: Antimicrobial activity against Streptococcus pneumoniae 12 by time-kill analysis
Outline: as §2, with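 “12,” for “12 and”, “=” for “if”, “drop” for “reduction”, “90%/99%/99.9%” for “90% and 99%”, “scored per strain.” for “also scored.”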

[17] = test system: Streptococcus pneumoniae; assay: Antimicrobial activity against Streptococcus pneumoniae isolate 24 by agar dilution method
[18] = test system: Streptococcus pneumoniae; assay: Antimicrobial activity against Streptococcus pneumoniae isolate 33 by agar dilution method; outline: as §1
[19] = test system: Streptococcus pneumoniae; assay: Antimicrobial activity against Streptococcus pneumoniae isolate 37 by agar dilution method; outline: as §1
[20] = test system: Streptococcus pneumoniae; assay: Antimicrobial activity against Streptococcus pneumoniae isolate 1055 by agar dilution method
[21] = test system: Streptococcus pneumoniae; assay: Antimicrobial activity against Streptococcus pneumoniae isolate 1146 by agar dilution method; outline: as §1
[22] = test system: Streptococcus pneumoniae; assay: Antimicrobial activity against Streptococcus pneumoniae isolate 1147 by agar dilution method; outline: as §1
[23] = test system: Streptococcus pneumoniae; assay: Antimicrobial activity against Streptococcus pneumoniae isolate 1384 by agar dilution method; outline: as §1
[24] = test system: Streptococcus pneumoniae; assay: Antimicrobial activity against Streptococcus pneumoniae isolate 1394 by agar dilution method
[25] = test system: Streptococcus pneumoniae; assay: Antimicrobial activity against Streptococcus pneumoniae isolate 1397 by agar dilution method; outline: as §1
[26] = test system: Streptococcus pneumoniae; assay: Antimicrobial activity against Streptococcus pneumoniae isolate 1424 by agar dilution method; outline: as §1
[27] = test system: Streptococcus pneumoniae; assay: Antimicrobial activity against Streptococcus pneumoniae isolate 1564 by agar dilution method
[28] = test system: Streptococcus pneumoniae; assay: Antimicrobial activity against Streptococcus pneumoniae isolate 2617 by agar dilution method; outline: as §1
[29] = test system: Streptococcus pneumoniae; assay: Antimicrobial activity against Streptococcus pneumoniae isolate 2686 by agar dilution method; outline: as §1
[30] = test system: Streptococcus pneumoniae; assay: Antimicrobial activity against Streptococcus pneumoniae isolate 2688 by agar dilution method; outline: as §1
[31] = test system: Streptococcus pneumoniae; assay: Antimicrobial activity against Streptococcus pneumoniae isolate 2874 by agar dilution method; outline: as §1
[32] = test system: Streptococcus pneumoniae; assay: Antimicrobial activity against Streptococcus pneumoniae isolate 2880 by agar dilution method; outline: as §1
[33] = test system: Streptococcus pneumoniae; assay: Antimicrobial activity against Streptococcus pneumoniae isolate 3260 by agar dilution method
[34] = test system: Streptococcus pneumoniae; assay: Antimicrobial activity against Streptococcus pneumoniae isolate 3263 by agar dilution method
[35] = test system: Streptococcus pneumoniae; assay: Antimicrobial activity against Streptococcus pneumoniae isolate 3275 by agar dilution method; outline: as §1
[36] = test system: Streptococcus pneumoniae; assay: Antimicrobial activity against Streptococcus pneumoniae isolate 3282 by agar dilution method
[37] = test system: Streptococcus pneumoniae; assay: Antimicrobial activity against Streptococcus pneumoniae isolate 3346 by agar dilution method
[38] = test system: Streptococcus pneumoniae; assay: Antimicrobial activity against Streptococcus pneumoniae isolate 3374 by agar dilution method; outline: as §1
[39] = test system: Streptococcus pneumoniae; assay: Antimicrobial activity against Streptococcus pneumoniae isolate 3412 by agar dilution method; outline: as §1
[40] = test system: Streptococcus pneumoniae; assay: Antimicrobial activity against Streptococcus pneumoniae isolate 3455 by agar dilution method
[41] = test system: Streptococcus pneumoniae; assay: Antimicrobial activity against Streptococcus pneumoniae isolate 3458 by agar dilution method
[42] = test system: Streptococcus pneumoniae; assay: Antimicrobial activity against Streptococcus pneumoniae isolate 3481 by agar dilution method; outline: as §1
[43] = test system: Streptococcus pneumoniae; assay: Antimicrobial activity against Streptococcus pneumoniae isolate 3587 by agar dilution method
[44] = test system: Streptococcus pneumoniae; assay: Antimicrobial activity against Streptococcus pneumoniae isolate 3681 by agar dilution method; outline: as §1
[45] = test system: Streptococcus pneumoniae; assay: Antimicrobial activity against Streptococcus pneumoniae isolate 3791 by agar dilution method; outline: as §1
[46] = test system: Streptococcus pneumoniae; assay: Antimicrobial activity against Streptococcus pneumoniae isolate 4747 by agar dilution method; outline: as §1
[47] = test system: Streptococcus pneumoniae; assay: Antimicrobial activity against Streptococcus pneumoniae isolate 4755 by agar dilution method; outline: as §1

COc1c(N2CCNC(C)C2)c(F)cc2c(=O)c(C(=O)O)cn(C3CC3)c12 (stereo unspecified) [GATIFLOXACIN]
MIC50 [1]: 0.5 µg/mL (≈ 1.33 µM) | MIC90 [1]: 4 µg/mL (≈ 10.7 µM) | MIC50 [2]: 0.25 µg/mL (≈ 0.666 µM) | MIC90 [2]: 0.5 µg/mL (≈ 1.33 µM) | MIC50 [3]: 0.5 µg/mL (≈ 1.33 µM) | MIC90 [3]: 1 µg/mL (≈ 2.66 µM) | MIC50 [4]: 0.5 µg/mL (≈ 1.33 µM) | MIC90 [4]: 0.5 µg/mL (≈ 1.33 µM) | MIC [5]: 4 µg/mL (≈ 10.7 µM) | MIC [6]: 0.25 µg/mL (≈ 0.666 µM) | MIC [7]: 0.25 µg/mL (≈ 0.666 µM) | MIC [8]: 4 µg/mL (≈ 10.7 µM) | MIC [9]: 0.5 µg/mL (≈ 1.33 µM) | MIC [10]: 0.25 µg/mL (≈ 0.666 µM) | MIC [11]: 0.5 µg/mL (≈ 1.33 µM) | MIC [12]: 0.25 µg/mL (≈ 0.666 µM) | MIC [13]: 0.5 µg/mL (≈ 1.33 µM) | MIC [14]: 0.25 µg/mL (≈ 0.666 µM) | MIC [15]: 0.5 µg/mL (≈ 1.33 µM) | MIC [16]: 0.25 µg/mL (≈ 0.666 µM) | MIC [17]: 0.5 µg/mL (≈ 1.33 µM) | MIC [18]: 0.5 µg/mL (≈ 1.33 µM) | MIC [19]: 0.5 µg/mL (≈ 1.33 µM) | MIC [20]: 16 µg/mL (≈ 42.6 µM) | MIC [21]: 2 µg/mL (≈ 5.33 µM) | MIC [22]: 4 µg/mL (≈ 10.7 µM) | MIC [23]: 0.5 µg/mL (≈ 1.33 µM) | MIC [24]: 0.5 µg/mL (≈ 1.33 µM) | MIC [25]: 0.5 µg/mL (≈ 1.33 µM) | MIC [26]: 0.25 µg/mL (≈ 0.666 µM) | MIC [27]: 0.5 µg/mL (≈ 1.33 µM) | MIC [28]: 0.5 µg/mL (≈ 1.33 µM) | MIC [29]: 0.25 µg/mL (≈ 0.666 µM) | MIC [30]: 0.5 µg/mL (≈ 1.33 µM) | MIC [31]: 0.5 µg/mL (≈ 1.33 µM) | MIC [32]: 0.25 µg/mL (≈ 0.666 µM) | MIC [33]: 0.125 µg/mL (≈ 0.333 µM) | MIC [34]: 0.25 µg/mL (≈ 0.666 µM) | MIC [35]: 0.25 µg/mL (≈ 0.666 µM) | MIC [36]: 0.125 µg/mL (≈ 0.333 µM) | MIC [37]: 0.125 µg/mL (≈ 0.333 µM) | MIC [38]: 0.25 µg/mL (≈ 0.666 µM) | MIC [39]: 0.25 µg/mL (≈ 0.666 µM) | MIC [40]: 0.5 µg/mL (≈ 1.33 µM) | MIC [41]: 0.5 µg/mL (≈ 1.33 µM) | MIC [42]: 0.25 µg/mL (≈ 0.666 µM) | MIC [43]: 0.25 µg/mL (≈ 0.666 µM) | MIC [44]: 0.5 µg/mL (≈ 1.33 µM) | MIC [45]: 0.5 µg/mL (≈ 1.33 µM) | MIC [46]: 0.125 µg/mL (≈ 0.333 µM) | MIC [47]: 0.25 µg/mL (≈ 0.666 µM)
